Laboratory results published in ChEMBL document CHEMBL1129587, “(Carboxyalkyl)benzyl propargyl ethers as selective inhibitors of leukocyte-type 12-lipoxygenases” (J Med Chem, 1996).

The compounds below were run against T1, Arachidonate 12-lipoxygenase (Sus scrofa, UniProt P16469) (assay: Inhibitory activity against conversion of [1-14C]arachidonic acid to 12-HPETE and its reduction product 12-HETE by porcine leukocyte type 12-lipoxygenase).
T1 sequence (P16469 whole entry): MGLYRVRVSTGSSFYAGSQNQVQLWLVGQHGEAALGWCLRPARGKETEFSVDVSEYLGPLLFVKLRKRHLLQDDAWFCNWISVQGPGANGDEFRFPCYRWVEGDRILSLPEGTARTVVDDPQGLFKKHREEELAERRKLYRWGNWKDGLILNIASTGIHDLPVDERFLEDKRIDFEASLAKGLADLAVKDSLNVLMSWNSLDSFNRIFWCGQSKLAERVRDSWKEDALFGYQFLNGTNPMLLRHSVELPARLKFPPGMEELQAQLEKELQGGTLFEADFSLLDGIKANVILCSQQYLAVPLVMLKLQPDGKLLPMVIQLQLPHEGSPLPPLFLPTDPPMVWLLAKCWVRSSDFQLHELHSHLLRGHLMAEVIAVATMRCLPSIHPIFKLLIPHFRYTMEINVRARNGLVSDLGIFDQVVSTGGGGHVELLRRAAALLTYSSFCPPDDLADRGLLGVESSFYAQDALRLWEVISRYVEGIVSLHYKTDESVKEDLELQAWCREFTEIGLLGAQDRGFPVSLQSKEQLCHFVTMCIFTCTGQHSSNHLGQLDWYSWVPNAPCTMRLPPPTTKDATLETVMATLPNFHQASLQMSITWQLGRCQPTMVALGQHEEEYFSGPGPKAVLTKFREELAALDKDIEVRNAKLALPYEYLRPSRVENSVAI
Procedure, shortened: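 Porcine leukocyte cytosol (75 μg/mL) in 100 mM HEPES, 2 mM CaCl2, 1 mM MgCl2, pH 8.0. Inhibitor added in DMSO and preincubated with enzyme 5 min at 37 °C. [1-14C]arachidonic acid then added (5 μM final) and reacted 15 min. Mixture acidified, products extracted and separated by TLC, and 12-HETE conversion measured by radioactivity scanning. Incubations run in triplicate; IC50 determined from concentration series.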

Row | SMILES | IC50 [µM]
1 | CCCCCCC#CCOCc1cccc(CCC(=O)O)c1 | > 10
2 | CCCCCCCCCCC#CCOCc1ccc(CCCC(=O)O)cc1 | > 10
3 | CCCCCCCCC#CCOCc1cccc(CCC(=O)O)c1 | 10
4 | CCCCCCCCCCC#CCOCc1cccc(CCC(=O)O)c1 | 0.32
5 | CCCCCCCC#CCOCc1ccc(C(=O)O)cc1 | 6
6 | CCCCCCCCCCCCCCC#CCOCc1ccc(CCC(=O)O)cc1 | > 10
7 | CCCCCCCCCCC#CCOCc1ccc(CC(=O)O)cc1 | 0.05
8 | CCCCCCCCCCCCCOCc1ccc(CCC(=O)O)cc1 | > 10
9 | CCCCCCCCCC/C=C\COCc1ccc(CCC(=O)O)cc1 | 2.5
10 | CCCCCCCCCCC#CCOCc1ccc(C(=O)O)cc1 | 0.06
11 | CCCCCC#CCCOCc1cccc(CCC(=O)O)c1 | > 10
12 | CCCCCCCCCCCCCCC#CCOCc1ccc(C(=O)O)cc1 | > 10
13 | O=C(O)CCc1ccc(COCC#CCCCCc2ccccc2)cc1 | 5
14 | CCCCCCCCC#CCSCc1cccc(CCC(=O)O)c1 | > 10
15 | CCCCCCCCCC/C=C/COCc1ccc(CCC(=O)O)cc1 | 0.04
